Test results reported in ChEMBL document CHEMBL1125434, “Preparation and in vitro and in vivo evaluation of quinolones with selective activity against gram-positive organisms” (1992).
Values after ≈ are worked out from the molar mass of the structure shown.

Columns and labels:
Format in all cases: functional
Acinetobacter = assay: In vitro minimum inhibitory concentration against Acinetobacter CMX 669 using brain-heart infusion agar
How it was run: (§1)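 Overnight cultures were grown in BHI broth at 36 °C. Twofold dilutions of a 2000 µg/mL stock were made in BHI agar, giving 200–0.005 µg/mL. Plates received about 10^4 organisms and were incubated for 18 h at 36 °C. MIC was the lowest concentration with no visible growth on the plate.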

Enterococcus faecium = assay: In vitro minimum inhibitory concentration against Enterococcus faecium ATCC 8043 using brain-heart infusion agar; how it was run: as §1
Escherichia coli = assay: In vitro minimum inhibitory concentration against Escherichia coli Juhl using brain-heart infusion agar; how it was run: as §1
Klebsiella aerogenes = assay: In vitro minimum inhibitory concentration against Enterobacter aerogenes ATCC 13048 using brain-heart infusion agar; how it was run: as §1
Klebsiella pneumoniae [1] = assay: In vitro minimum inhibitory concentration against Klebsiella pneumoniae 8045 using brain-heart infusion agar; how it was run: as §1
Pseudomonas aeruginosa [2] = assay: In vitro minimum inhibitory concentration against Pseudomonas aeruginosa K799 / WT using brain-heart infusion agar; how it was run: as §1
Pseudomonas aeruginosa [3] = assay: In vitro minimum inhibitory concentration against Pseudomonas aeruginosa A5007 using brain-heart infusion agar; how it was run: as §1
Staphylococcus aureus [4] = assay: In vitro minimum inhibitory concentration against Staphylococcus aureus ATCC 6538P using brain-heart infusion agar; how it was run: as §1
Staphylococcus aureus [5] = assay: In vitro minimum inhibitory concentration against Staphylococcus aureus A 5177 using brain-heart infusion agar; how it was run: as §1
Staphylococcus aureus [6] = assay: In vitro minimum inhibitory concentration against Staphylococcus aureus CMX 553 using brain-heart infusion agar; how it was run: as §1
Staphylococcus aureus [7] = assay: In vitro minimum inhibitory concentration against Staphylococcus aureus NCTC 10649 using brain-heart infusion agar; how it was run: as §1
[8] = test system: Staphylococcus epidermidis; assay: In vitro minimum inhibitory concentration against Staphylococcus epidermidis 3159 using brain-heart infusion agar; how it was run: as §1
Streptococcus equinus = assay: In vitro minimum inhibitory concentration against Streptococcus bovis A5169 using brain-heart infusion agar; how it was run: as §1
Staphylococcus aureus [9] = assay: In vivo antibacterial activity against Staphylococcus aureus NCTC 10649 infected mouse by oral administration
How it was run: (§2)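 Compound was given in water or in dilute NaOH diluted with water, orally or subcutaneously. The dose was split equally between 1 and 5 h post-infection. Groups were 10 mice at ≥3 dose levels. ED50 was calculated from day-6 cumulative mortality by the trimmed Logit method.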

Staphylococcus aureus [10] = assay: In vivo antibacterial activity against Staphylococcus aureus NCTC 10649 infected mouse by subcutaneous administration; settings: sc; how it was run: as §2
Streptococcus agalactiae = assay: In vitro minimum inhibitory concentration against Streptococcus agalactiae CMX 508 using brain-heart infusion agar; how it was run: as §1
Streptococcus pyogenes = assay: In vitro minimum inhibitory concentration against Streptococcus pyogenes 930 using brain-heart infusion agar; how it was run: as §1
Klebsiella pneumoniae [11] = assay: In vitro minimum inhibitory concentration brain-heart infusion agar; how it was run: as §1
Pseudomonas aeruginosa [12] = assay: Not Plasmodium species
Staphylococcus aureus [13] = assay: In vitro minimum inhibitory concentrationp against Staphylococcus aureus ATCC 6538P using brain-heart infusion agar; how it was run: as §1

SMILES | MIC (Acinetobacter) [µg/mL] | MIC (Enterococcus faecium) [µg/mL] | MIC (Escherichia coli) [µg/mL] | MIC (Klebsiella aerogenes) [µg/mL] | MIC (Klebsiella pneumoniae [1]) [µg/mL] | MIC (Pseudomonas aeruginosa [2]) [µg/mL] | MIC (Pseudomonas aeruginosa [3]) [µg/mL] | MIC (Staphylococcus aureus [4]) [µg/mL] | MIC (Staphylococcus aureus [5]) [µg/mL] | MIC (Staphylococcus aureus [6]) [µg/mL] | MIC (Staphylococcus aureus [7]) [µg/mL] | MIC [8] [µg/mL] | MIC (Streptococcus equinus) [µg/mL] | MIC (Streptococcus agalactiae) [µg/mL] | MIC (Streptococcus pyogenes) [µg/mL] | MIC (Klebsiella pneumoniae [11]) [µg/mL] | MIC (Pseudomonas aeruginosa [12]) [µg/mL] | MIC (Staphylococcus aureus [13]) [µg/mL] | ED50 (Staphylococcus aureus [9]) [mg/kg] | ED50 (Staphylococcus aureus [10]) [mg/kg]
CO/N=C1\CCN(c2nc3c(cc2F)c(=O)c(C(=O)O)cn3-c2ccc(F)cc2F)C1 | 1.56 (≈ 3.61 µM) | 0.39 (≈ 0.902 µM) | 0.78 (≈ 1.8 µM) | 3.1 (≈ 7.17 µM) | 0.78 (≈ 1.8 µM) | 6.2 (≈ 14.3 µM) | 6.2 (≈ 14.3 µM) | 0.05 (≈ 0.116 µM) | 0.1 (≈ 0.231 µM) | 0.1 (≈ 0.231 µM) | 0.05 (≈ 0.116 µM) | 0.1 (≈ 0.231 µM) | 1.56 (≈ 3.61 µM) | 0.39 (≈ 0.902 µM) | 0.78 (≈ 1.8 µM) | – | – | – | > 12 | 4.7
CON=C1CCN(c2nc3c(cc2F)c(=O)c(C(=O)O)cn3-c2ccc(F)cc2F)CC1 | 12.5 (≈ 28 µM) | 3.1 (≈ 6.94 µM) | 6.2 (≈ 13.9 µM) | 12.5 (≈ 28 µM) | 3.1 (≈ 6.94 µM) | 25 (≈ 56 µM) | 50 (≈ 112 µM) | 0.1 (≈ 0.224 µM) | 0.2 (≈ 0.448 µM) | 0.39 (≈ 0.874 µM) | 0.2 (≈ 0.448 µM) | 0.39 (≈ 0.874 µM) | 6.2 (≈ 13.9 µM) | 1.56 (≈ 3.49 µM) | 3.1 (≈ 6.94 µM) | – | – | – | > 12 | > 8
O=C(O)c1cn(-c2ccc(F)cc2F)c2cc(N3CC/C(=N/O)C3)c(F)cc2c1=O | 0.39 (≈ 0.934 µM) | 0.2 (≈ 0.479 µM) | 0.2 (≈ 0.479 µM) | 0.78 (≈ 1.87 µM) | 0.2 (≈ 0.479 µM) | 1.56 (≈ 3.74 µM) | 3.1 (≈ 7.43 µM) | < 0.05 | < 0.05 | < 0.05 | < 0.05 | < 0.05 | 0.39 (≈ 0.934 µM) | 0.2 (≈ 0.479 µM) | 0.2 (≈ 0.479 µM) | – | – | – | > 12 | 4.1
O=C(O)c1cn(-c2ccc(F)cc2F)c2cc(N3CCC(=NO)CC3)c(F)cc2c1=O | 1.56 (≈ 3.62 µM) | 0.39 (≈ 0.904 µM) | 0.39 (≈ 0.904 µM) | 3.1 (≈ 7.19 µM) | 0.39 (≈ 0.904 µM) | 3.1 (≈ 7.19 µM) | 6.2 (≈ 14.4 µM) | 0.05 (≈ 0.116 µM) | 0.1 (≈ 0.232 µM) | 0.1 (≈ 0.232 µM) | 0.1 (≈ 0.232 µM) | 0.1 (≈ 0.232 µM) | 1.56 (≈ 3.62 µM) | 0.39 (≈ 0.904 µM) | 0.39 (≈ 0.904 µM) | – | – | – | 6 | 3.2
CON=C1CCN(c2cc3c(cc2F)c(=O)c(C(=O)O)cn3-c2ccc(F)cc2F)CC1 | 6.2 (≈ 13.9 µM) | 3.1 (≈ 6.96 µM) | 0.2 (≈ 0.449 µM) | > 100 | 3.1 (≈ 6.96 µM) | > 100 | > 100 | 0.05 (≈ 0.112 µM) | 0.1 (≈ 0.225 µM) | 0.2 (≈ 0.449 µM) | 0.05 (≈ 0.112 µM) | 0.1 (≈ 0.225 µM) | 6.2 (≈ 13.9 µM) | 1.56 (≈ 3.5 µM) | 1.56 (≈ 3.5 µM) | – | – | – | > 12 | > 8
NC1CCN(c2cc3c(cc2F)c(=O)c(C(=O)O)cn3-c2ccc(F)cc2F)CC1 | 0.78 (≈ 1.87 µM) | 0.78 (≈ 1.87 µM) | 0.1 (≈ 0.24 µM) | 0.39 (≈ 0.934 µM) | 0.1 (≈ 0.24 µM) | 0.78 (≈ 1.87 µM) | 0.78 (≈ 1.87 µM) | – | 0.39 (≈ 0.934 µM) | 0.39 (≈ 0.934 µM) | – | 0.39 (≈ 0.934 µM) | 1.56 (≈ 3.74 µM) | 0.78 (≈ 1.87 µM) | 0.39 (≈ 0.934 µM) | – | – | 0.1 (≈ 0.24 µM) | – | –
O=C(O)c1cn(C2CC2)c2cc(N3CCNCC3)c(F)cc2c1=O [CIPROFLOXACIN] | – | – | – | – | – | – | – | – | – | – | – | – | – | – | – | – | – | – | 15.5 | 1.6

More lines, main results first:

MIC (Acinetobacter) [µg/mL] | MIC (Enterococcus faecium) [µg/mL] | MIC (Escherichia coli) [µg/mL] | MIC (Klebsiella aerogenes) [µg/mL] | MIC (Klebsiella pneumoniae [1]) [µg/mL] | MIC (Pseudomonas aeruginosa [2]) [µg/mL] | MIC (Pseudomonas aeruginosa [3]) [µg/mL] | MIC (Staphylococcus aureus [4]) [µg/mL] | MIC (Staphylococcus aureus [5]) [µg/mL] | MIC (Staphylococcus aureus [6]) [µg/mL] | MIC (Staphylococcus aureus [7]) [µg/mL] | MIC [8] [µg/mL] | MIC (Streptococcus equinus) [µg/mL] | MIC (Streptococcus agalactiae) [µg/mL] | MIC (Streptococcus pyogenes) [µg/mL] | MIC (Klebsiella pneumoniae [11]) [µg/mL] | MIC (Pseudomonas aeruginosa [12]) [µg/mL] | MIC (Staphylococcus aureus [13]) [µg/mL] | SMILES | ED50 (Staphylococcus aureus [9]) [mg/kg] | ED50 (Staphylococcus aureus [10]) [mg/kg]
3.1 (≈ 7.17 µM) | 1.56 (≈ 3.61 µM) | 0.78 (≈ 1.8 µM) | 3.1 (≈ 7.17 µM) | 0.78 (≈ 1.8 µM) | 6.2 (≈ 14.3 µM) | 12.5 (≈ 28.9 µM) | 0.05 (≈ 0.116 µM) | 0.1 (≈ 0.231 µM) | 0.2 (≈ 0.463 µM) | 0.1 (≈ 0.231 µM) | 0.2 (≈ 0.463 µM) | 3.1 (≈ 7.17 µM) | 0.78 (≈ 1.8 µM) | 1.56 (≈ 3.61 µM) | – | – | – | O=C(O)c1cn(-c2ccc(F)cc2F)c2nc(N3CCC(=NO)CC3)c(F)cc2c1=O | > 8 | > 2
0.2 (≈ 0.55 µM) | 0.1 (≈ 0.275 µM) | 0.02 (≈ 0.055 µM) | 0.39 (≈ 1.07 µM) | 0.05 (≈ 0.138 µM) | 0.78 (≈ 2.15 µM) | 0.78 (≈ 2.15 µM) | < 0.005 | 0.01 (≈ 0.0275 µM) | 0.02 (≈ 0.055 µM) | 0.01 (≈ 0.0275 µM) | 0.02 (≈ 0.055 µM) | 0.2 (≈ 0.55 µM) | 0.1 (≈ 0.275 µM) | 0.1 (≈ 0.275 µM) | – | – | – | O=C(O)c1cn(C2CC2)c2c(F)c(N3CC/C(=N\O)C3)c(F)cc2c1=O | 3 | 1.5
0.2 (≈ 0.578 µM) | 0.39 (≈ 1.13 µM) | 0.02 (≈ 0.0578 µM) | 0.2 (≈ 0.578 µM) | – | – | > 100 | 0.02 (≈ 0.0578 µM) | 0.05 (≈ 0.144 µM) | 0.05 (≈ 0.144 µM) | 0.05 (≈ 0.144 µM) | 0.05 (≈ 0.144 µM) | 0.78 (≈ 2.25 µM) | 0.2 (≈ 0.578 µM) | 0.39 (≈ 1.13 µM) | 0.05 (≈ 0.144 µM) | 0.78 (≈ 2.25 µM) | – | O=C(O)c1cn(C2CC2)c2nc(N3CC/C(=N\O)C3)c(F)cc2c1=O | – | –
0.39 (≈ 1.03 µM) | 0.2 (≈ 0.53 µM) | 0.2 (≈ 0.53 µM) | 0.39 (≈ 1.03 µM) | 0.1 (≈ 0.265 µM) | 1.56 (≈ 4.13 µM) | 3.1 (≈ 8.22 µM) | 0.01 (≈ 0.0265 µM) | 0.02 (≈ 0.053 µM) | 0.05 (≈ 0.133 µM) | 0.02 (≈ 0.053 µM) | 0.02 (≈ 0.053 µM) | 0.39 (≈ 1.03 µM) | 0.2 (≈ 0.53 µM) | 0.1 (≈ 0.265 µM) | – | – | – | O=C(O)c1cn(C2CC2)c2c(F)c(N3CCC(=NO)CC3)c(F)cc2c1=O | 3 | 6.7
